How the values were obtained:
Oryctolagus cuniculus [1] = organism: Oryctolagus cuniculus; assay: Dose required to produce(to produce 25% maximal response) In vitro agonistic activity against angiotensin II in rabbit aorta; format: functional
Outline: (§1)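 Isolated rabbit aorta or rat stomach strips were used. Agonist activity (%) is the AII dose producing 25% of maximal response divided by the analogue dose producing the same response. Each value comes from 3 experiments.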

Rattus norvegicus [2] = organism: Rattus norvegicus; assay: Dose required to produce(to produce 25% maximal response) In vitro agonistic activity against angiotensin II in rat stomach; format: functional; outline: as §1
Rattus norvegicus [3] = organism: Rattus norvegicus; assay: In vitro agonistic activity against angiotensin II was determined to produce 25% maximal response in rat stomach at a dose of 10 ng/mL; format: functional
Rattus norvegicus [4] = organism: Rattus norvegicus; assay: In vitro agonistic activity against angiotensin II was determined to produce 25% maximal response in rat stomach at a dose of 50 ng/mL; format: functional
Oryctolagus cuniculus [5] = organism: Oryctolagus cuniculus; assay: In vitro antagonistic activity against angiotensin II was determined to produce 25% maximal response in rabbit aorta at a dose of 10 ng/mL
Oryctolagus cuniculus [6] = organism: Oryctolagus cuniculus; assay: In vitro antagonistic activity against angiotensin II was determined to produce 25% maximal response in rabbit aorta at a dose of 50 ng/mL
Oryctolagus cuniculus [7] = organism: Oryctolagus cuniculus; assay: Antagonism determined in rabbit aorta against AII; format: functional; conditions: read-out: pA2 (converted)
Rattus norvegicus [8] = organism: Rattus norvegicus; assay: Antagonism determined in rat stomach against AII; format: functional; conditions: read-out: pA2 (converted)
Oryctolagus cuniculus [9] = organism: Oryctolagus cuniculus; assay: Dose required to produce(25% maximal response) In vitro agonistic activity against angiotensin II in rabbit aorta; format: functional; outline: as §1
Oryctolagus cuniculus [10] = organism: Oryctolagus cuniculus; assay: Antagonistic potency determined in rabbit aorta at 1 ng/mL expressed as dose ratio of AII to produce 25% of control maximal response; format: functional
Oryctolagus cuniculus [11] = organism: Oryctolagus cuniculus; assay: Antagonistic potency determined in rabbit aorta at 10 ng/mL expressed as dose ratio of AII to produce 25% of control maximal response; format: functional
Rattus norvegicus [12] = organism: Rattus norvegicus; assay: Dose required to produce( 25% maximal response) In vitro agonistic activity against angiotensin II in rat stomach; format: functional; outline: as §1
Rattus norvegicus [13] = organism: Rattus norvegicus; assay: Antagonistic potency determined in rat stomach at 1 ng/mL expressed as dose ratio of AII to produce 25% of control maximal response; format: functional
Rattus norvegicus [14] = organism: Rattus norvegicus; assay: Antagonistic potency determined in rat stomach at 10 ng/mL expressed as dose ratio of AII to produce 25% of control maximal response; format: functional
Rattus norvegicus [15] = organism: Rattus norvegicus; assay: Time course for AII (6 ng) induced pressor response in rats to return to 50% of pretreatment level after a bolus injection of 10 microg; format: functional, organism-based
Outline: (§2)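 Female Wistar rats were anesthetized with pentobarbital sodium (30 mg/kg), vagotomized, cannulated in the carotid artery and femoral vein, and given pentolinium tartrate (5 mg/200 g). After a bolus injection of inhibitor, 6 ng AII was injected at 15-min intervals while blood pressure was recorded by transducer. The read-out is the time for the pressor response to recover to 50% of pretreatment.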

Rattus norvegicus [16] = organism: Rattus norvegicus; assay: Time course for AII (6 ng) induced pressor response in rats to return to 50% of pretreatment level after a bolus injection of 3 microg; format: functional, organism-based; outline: as §2
Rattus norvegicus [17] = organism: Rattus norvegicus; assay: Time course for AII (6 ng) induced pressor response in rats to return to 50% of pretreatment level after a bolus injection of 30 microg; format: functional, organism-based; outline: as §2
Rattus norvegicus [18] = organism: Rattus norvegicus; assay: Time course for AII (6 ng) induced pressor response in rats to return to 50% of pretreatment level after a bolus injection of 50 microg; format: functional, organism-based; outline: as §2
Rattus norvegicus [19] = organism: Rattus norvegicus; assay: Time course for AII (6 ng) induced pressor response in rats to return to 50% of pretreatment level after a bolus injection of 1 microg; format: functional, organism-based; outline: as §2
Rattus norvegicus [20] = organism: Rattus norvegicus; assay: Time course for AII (6 ng) induced pressor response in rats to return to 50% of pretreatment level after a bolus injection of 5 microg; format: functional, organism-based; outline: as §2
Rattus norvegicus [21] = organism: Rattus norvegicus; assay: Time course for AII (6 ng) induced pressor response in rats to return to 50% of pretreatment level after a bolus injection of 100 microg; format: functional, organism-based; outline: as §2

CNCC(=O)N[C@@H](CCCN=C(N)N)C(=O)N[C@H](C(=O)N[C@@H](Cc1ccc(O)cc1)C(=O)N[C@H](C(=O)N[C@@H](Cc1c[nH]cn1)C(=O)N1CCC[C@H]1C(=O)N[C@@H](C(=O)O)C(C(F)(F)F)C(F)(F)F)C(C)C)C(C)C [listing 1 of 3 here]
Activity (Oryctolagus cuniculus [1]): 0%
Activity (Rattus norvegicus [2]): 0.03%
Potency (Rattus norvegicus [3]): 2
Potency (Rattus norvegicus [4]): 4.1
Dose ratio (Oryctolagus cuniculus [5]): 2.1
Dose ratio (Oryctolagus cuniculus [6]): 42

CNCC(=O)N[C@@H](CCCN=C(N)N)C(=O)N[C@H](C(=O)N[C@@H](Cc1ccc(O)cc1)C(=O)N[C@H](C(=O)N[C@@H](Cc1c[nH]cn1)C(=O)N1CCC[C@H]1C(=O)N[C@@H](CC(C)C)C(=O)O)C(C)C)C(C)C
Kb (Oryctolagus cuniculus [7]): 1.95 nM
Kb (Rattus norvegicus [8]): 2.51 nM

CNCC(=O)N[C@@H](CCCN=C(N)N)C(=O)N[C@H](C(=O)N[C@@H](Cc1ccc(O)cc1)C(=O)N[C@H](C(=O)N[C@@H](Cc1c[nH]cn1)C(=O)N1CCC[C@H]1C(=O)N[C@H](C(=O)O)C(C(F)(F)F)C(F)(F)F)C(C)C)C(C)C [listing 1 of 3 here]
Activity (Oryctolagus cuniculus [9]): 1.1%
Potency (Oryctolagus cuniculus [10]): 6.1
Potency (Oryctolagus cuniculus [11]): 294
Activity (Rattus norvegicus [12]): 0.8%
Potency (Rattus norvegicus [13]): 2.2
Potency (Rattus norvegicus [14]): 51.7

CNCC(=O)N[C@@H](CCCN=C(N)N)C(=O)N[C@H](C(=O)N[C@@H](Cc1ccc(O)cc1)C(=O)N[C@H](C(=O)N[C@@H](Cc1c[nH]cn1)C(=O)N1CCC[C@H]1C(=O)N[C@H](CC(C)C)C(=O)O)C(C)C)C(C)C
Recovery time (Rattus norvegicus [15]): 23.6 min
Recovery time (Rattus norvegicus [16]): 13.5 min
Recovery time (Rattus norvegicus [17]): 34.5 min
Recovery time (Rattus norvegicus [18]): 37.6 min

CNCC(=O)N[C@@H](CCCN=C(N)N)C(=O)N[C@H](C(=O)N[C@@H](Cc1ccc(O)cc1)C(=O)N[C@H](C(=O)N[C@@H](Cc1c[nH]cn1)C(=O)N1CCC[C@H]1C(=O)N[C@@H](C(=O)O)C(C(F)(F)F)C(F)(F)F)C(C)C)C(C)C [listing 2 of 3 here]
Kb (Oryctolagus cuniculus [7]): 7.94 nM
Kb (Rattus norvegicus [8]): 7.94 nM

CNCC(=O)N[C@@H](CCCN=C(N)N)C(=O)N[C@H](C(=O)N[C@@H](Cc1ccc(O)cc1)C(=O)N[C@H](C(=O)N[C@@H](Cc1c[nH]cn1)C(=O)N1CCC[C@H]1C(=O)N[C@@H](C(=O)O)C(C(F)(F)F)C(F)(F)F)C(C)C)C(C)C [listing 3 of 3 here]
Recovery time (Rattus norvegicus [19]): 12.5 min
Recovery time (Rattus norvegicus [15]): 60.1 min
Recovery time (Rattus norvegicus [16]): 32.3 min

H-DRVYVHPF-OH [[Val5] - ANGIOTENSIN II]
Activity (Oryctolagus cuniculus [1]): 100%
Activity (Rattus norvegicus [2]): 100%

CNCC(=O)N[C@@H](CCCN=C(N)N)C(=O)N[C@H](C(=O)N[C@@H](Cc1ccc(O)cc1)C(=O)N[C@H](C(=O)N[C@@H](Cc1c[nH]cn1)C(=O)N1CCC[C@H]1C(=O)N[C@H](C(=O)O)C(C(F)(F)F)C(F)(F)F)C(C)C)C(C)C [listing 2 of 3 here]
Kb (Oryctolagus cuniculus [7]): 0.832 nM
Kb (Rattus norvegicus [8]): 0.851 nM

CNCC(=O)N[C@@H](CCCN=C(N)N)C(=O)N[C@H](C(=O)N[C@@H](Cc1ccc(O)cc1)C(=O)N[C@H](C(=O)N[C@@H](Cc1c[nH]cn1)C(=O)N1CCC[C@H]1C(=O)N[C@H](C(=O)O)C(C(F)(F)F)C(F)(F)F)C(C)C)C(C)C [listing 3 of 3 here]
Recovery time (Rattus norvegicus [19]): 5.8 min
Recovery time (Rattus norvegicus [15]): 73.6 min
Recovery time (Rattus norvegicus [16]): 19 min
Recovery time (Rattus norvegicus [20]): 40.6 min

CNCC(=O)N[C@@H](CCCNC(=N)N)C(=O)N[C@H](C(=O)N[C@@H](Cc1ccc(O)cc1)C(=O)N[C@H](C(=O)N[C@@H](Cc1cnc[nH]1)C(=O)N1CCC[C@H]1C(=O)N[C@@H](C)C(=O)O)C(C)C)C(C)C
Recovery time (Rattus norvegicus [15]): 11 min
Recovery time (Rattus norvegicus [21]): 18 min
Recovery time (Rattus norvegicus [17]): 13.7 min

Reference: ChEMBL document CHEMBL1123764, “Long-acting angiotensin II inhibitors containing hexafluorovaline in position 8” (J Med Chem, 1987)
